Screening results from PubChem BioAssay.
KCNK3 block: human KCNK3 channel inhibition, primary screen. 340,000 compounds, 0.84% hits. B-score at 10 µM. CHO-KCNK3 thallium flux, FluxOR fluorescence; stronger effect = lower value. AID 602410;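 active = B-score under library mean minus 4 SD, starting fluorescence ratio at most library mean plus 5 SD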;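 note: more negative B-score means stronger inhibition of thallium flux through KCNK3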
KCNQ1 act: human KCNQ1 channel potentiation or activation | P51787 | CHO-K1 KCNQ1, thallium flux FluxOR fluorescence; stronger effect = higher value | B-score at 10 µM | 310,000 compounds, 0.35% hits;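 active = fluorescence ratio B-score, a plate-corrected score, at least three library SD, with initial intensity B-score within 5 SD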
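Assay system: CHO-K1 cells stably expressing KCNQ1; Medium: assay buffer with matched DMSO; Also added: K+/Tl+ depolarizing stimulus; Dosing: single dose; Timing: dye 90 min, compound 20 min, room temperature; Measured by: kinetic FluxOR thallium fluorescence, 10-s 1-Hz baseline, 110-s post-stimulus read; Read-out: peak-minus-minimum fluorescence over initial fluorescence, negative-control normalized, B-scored.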
KCNK9 inh: inhibitors of human KCNK9 two-pore domain potassium channel. Q9NPC2. HEK293 KCNK9, FluxOR thallium flux fluorescence; stronger effect = lower value. B-score at 10 µM. 310,000 compounds, 1.2% hits;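 active = ratio B-score over 3 SD below the library mean, with starting fluorescence within 5 SD of its mean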;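 note: negative B-score means less thallium flux so channel inhibition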
hERG rescue: shields human hERG channel from block by proarrhythmic agents; CHO-hERG, FluxOR thallium flux, dofetilide IC70 present; activation (rescue from dofetilide block), less the hit threshold, % at 10 µM; 310,000 compounds, 0.51% hits;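 active = activation above the mean of controls blocked by dofetilide plus 5 SD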;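 note: thallium influx through hERG after potassium depolarization seen as dye fluorescence rise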
Target sequence (Q12809 whole entry, looked up): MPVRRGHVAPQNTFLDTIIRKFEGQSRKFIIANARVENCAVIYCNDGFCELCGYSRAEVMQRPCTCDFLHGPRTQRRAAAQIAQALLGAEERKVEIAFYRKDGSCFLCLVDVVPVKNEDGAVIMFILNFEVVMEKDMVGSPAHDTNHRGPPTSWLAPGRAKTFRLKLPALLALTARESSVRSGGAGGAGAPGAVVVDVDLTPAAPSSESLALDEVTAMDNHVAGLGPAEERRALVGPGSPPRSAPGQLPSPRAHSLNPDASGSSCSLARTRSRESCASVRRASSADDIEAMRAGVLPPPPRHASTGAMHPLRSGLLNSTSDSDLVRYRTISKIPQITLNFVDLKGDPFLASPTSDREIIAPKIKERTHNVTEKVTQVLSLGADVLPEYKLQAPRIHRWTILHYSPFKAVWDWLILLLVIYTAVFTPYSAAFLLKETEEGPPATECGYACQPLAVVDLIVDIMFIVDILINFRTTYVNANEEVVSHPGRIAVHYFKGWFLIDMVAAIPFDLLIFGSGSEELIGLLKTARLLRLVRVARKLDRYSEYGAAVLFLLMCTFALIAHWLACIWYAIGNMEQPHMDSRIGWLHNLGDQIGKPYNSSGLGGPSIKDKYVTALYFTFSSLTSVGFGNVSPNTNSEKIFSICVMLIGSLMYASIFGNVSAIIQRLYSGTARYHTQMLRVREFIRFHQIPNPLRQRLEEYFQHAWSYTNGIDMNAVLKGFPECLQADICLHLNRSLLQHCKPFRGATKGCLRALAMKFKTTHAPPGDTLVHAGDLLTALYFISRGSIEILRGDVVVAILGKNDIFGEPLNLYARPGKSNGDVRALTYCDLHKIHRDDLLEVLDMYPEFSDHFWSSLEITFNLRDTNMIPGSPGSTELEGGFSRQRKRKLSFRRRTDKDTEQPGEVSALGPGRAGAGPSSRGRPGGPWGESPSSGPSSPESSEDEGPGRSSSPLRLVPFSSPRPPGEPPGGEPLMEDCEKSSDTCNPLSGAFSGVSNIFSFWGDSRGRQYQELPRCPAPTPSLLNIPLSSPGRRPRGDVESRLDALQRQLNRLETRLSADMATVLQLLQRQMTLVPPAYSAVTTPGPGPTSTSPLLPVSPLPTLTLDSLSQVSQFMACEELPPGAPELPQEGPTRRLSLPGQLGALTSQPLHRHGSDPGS
KCNQ1 inh: blocks the human KCNQ1 potassium channel. B-score at 10 µM. CHO-K1 KCNQ1, FluxOR thallium flux fluorescence; stronger effect = higher value. P51787. AID 2642. 310,000 compounds, 1.3% hits;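 active = compounds whose thallium flux B-score, printed positive for inhibition, exceeds three library SD while starting fluorescence stays within three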;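 note: channel opened by potassium depolarization with thallium stimulus after 20 min compound exposure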
Of the large screens only hits and unclear results are named; the others gave an inactive call. In the library only some 3.1% were active in any assay of this set; here they are far more common.

COCc1cc(C)nc(SCC(=O)c2ccc(O)c(O)c2)c1C#N	hERG rescue 5.7
COc1cc(S(=O)(=O)N2CC(=O)Nc3ccccc32)ccc1NC(C)=O	none
O=C(COC(=O)[C@@H]1CC(O)CN1S(=O)(=O)c1ccc2c(c1)OCCO2)NCc1ccc(F)cc1 (stereo partly drawn)	none
CCCOC(=O)C[N+](C)(C)CCOC1CC2CCC1(C)C2(C)C (stereo not drawn)	none
OCC[C@@H]1C[C@H](O)[C@@H](O)[C@]2(Cc3ccccc3CO2)O1	none
COc1ccc(NC(=O)C/C(C)=N/NC(=O)C(=O)NC2CCCCC2)c(OC)c1	none
O=c1[nH]cnc2scc(-c3ccc(Br)cc3)c12	none
CCOc1ccc(-c2c(C(=O)N/N=C/C3CC=CCC3)nnn2-c2nonc2N)cc1 (stereo not drawn)	none
Cc1sc(NC(=O)CN(C(=O)c2ccccc2F)C2CCCC2)c(C(N)=O)c1C	none
CCCCOc1ccc(C(=O)N/N=C/c2cn[nH]c2-c2ccc(OC)c(OC)c2)cc1	none
COc1ccc(NC(=O)C(=O)NCC2CCCN2S(=O)(=O)c2cc(C)ccc2C)cc1 (stereo not drawn)	none
Cc1cc(OCC(=O)N(C)Cc2ccccc2)ccc1Br	KCNK9 inh -7.28
COc1cc(NC(=S)N2CCN(S(=O)(=O)c3ccccc3)CC2)cc(OC)c1	none
CCNC(=S)NNC(=O)c1cc(-c2cccc(OC)c2)nc2ccccc12	KCNQ1 inh 6
CCc1ccc(/C=C2\Oc3c(ccc(O)c3CN3CCN(C)CC3)C2=O)cc1	KCNQ1 inh 8
COc1ccc(C(=O)C2CCCN(Cc3c[nH]c4ccccc34)C2)c(OC)c1 (stereo not drawn)	none
CC(C)Cn1c(N)c(C(=O)COC(=O)c2c(O)c(Cl)cc(Cl)c2Cl)c(=O)n(C)c1=O	KCNK3 block -10.2 (no result: KCNQ1 act, KCNK9 inh, hERG rescue, KCNQ1 inh)
CCC(C)Nc1ccc(NC(C)CC)cc1 (stereo not drawn)	KCNK3 block -8.9 (no result: KCNQ1 act, KCNK9 inh, hERG rescue, KCNQ1 inh)
CCOC(=O)Cc1csc(NC(=S)NC(=O)c2ccccc2C)n1	KCNQ1 act 16
Cn1nc(C(F)(F)F)c2cc(NC(=O)OCc3ccc(C(C)(C)C)cc3)sc21	KCNQ1 inh 7
CSc1ccccc1NC(=O)CN(C)Cc1cccc(Cl)c1	KCNK9 inh -7.21
O=C1NC(=O)/C(=C/c2cccc3ccccc23)S1	KCNQ1 inh 6
CCN(c1ccccc1)S(=O)(=O)c1ccc(NC(=O)c2nc(S(C)(=O)=O)ncc2Cl)cc1	KCNQ1 act 17
COc1ccc(Cc2nc(C(=O)Nc3ccc(Cl)cc3)cs2)cc1	KCNK3 block -18
O=C1CSC(=S)N1/N=C/c1cc(Br)ccc1O	hERG rescue 7.1 (no result: KCNK3 block)
Cc1c(C(=O)N(C)CC(=O)Nc2cccc(F)c2)oc2c(Cl)cccc12	none
Cc1nn(-c2ccc(N3CCOCC3)nn2)c(C)c1CCC(=O)NCc1ccccc1F	none
CC(C)Oc1ccc(S(=O)(=O)N2CCOCC2)cc1NC(=O)C1=NN(c2ccccc2)C(=O)CC1	none (no result: KCNQ1 act, KCNK9 inh, hERG rescue, KCNQ1 inh)
CN1CC(c2ccccn2)C2(SC(=S)N(Cc3ccccc3)C2=O)C12C(=O)Nc1ccccc12 (stereo not drawn)	KCNQ1 inh 6
O=[N+]([O-])c1ccc2oc(C(O)c3cccc(Cl)c3)cc2c1 (stereo not drawn)	KCNQ1 inh 9
Cc1cc(Cl)ccc1NC(=S)NCc1ccc(Cl)cc1	none
COc1ccccc1NC(=O)NC1(C(=O)N2CCC(C)CC2)CCCCC1	none
CCNC(=S)N1CCn2cccc2C1c1ccc(F)cc1 (stereo not drawn)	KCNK9 inh -8
COc1ccc(CN(C(=O)c2nsc(Cl)c2Cl)C(C(=O)NC2CCCCC2)c2ccc(OC)cc2)cc1 (stereo not drawn)	none
O=C(NC1CCCCC1)C(c1ccc2ncccc2c1)N(Cc1ccc2c(c1)OCO2)C(=O)c1cccs1 (stereo not drawn)	KCNQ1 inh 6
CC(C)c1ccc(CN(C)CC(O)c2ccccc2)cc1 (stereo not drawn)	none
O=C(Nc1n[nH]c(C(F)(F)F)n1)C1CC1	hERG rescue 4.7
CC(C)(C)NC(=O)c1ccc(COc2ccc(Cl)cc2Cl)o1	none
O=C(Nc1ncn[nH]1)c1cccc(S(=O)(=O)N2CCOCC2)c1	none
CCOc1cc(/C=C2/C(=O)ON=C2C)cc(Br)c1O	KCNQ1 inh 9
CCOC(=O)c1ccc(NC(=S)NC(=O)COc2ccccc2)cc1	hERG rescue 7.6
Cc1nc(N2CCC(C)CC2)c2c(C)c(C(=O)Nc3ccc(C(F)(F)F)cc3)sc2n1	KCNQ1 inh 10
Cc1ccc(C(=O)NCCC(=O)NCc2cc(=O)n(C)c(=O)n2C)cc1	KCNQ1 act 8
O=S(=O)(Cc1ccccc1)NCC1CCCO1 (stereo not drawn)	hERG rescue 4.7
CCCCC(C(=O)NC(C)(C)C)N(Cc1ccccc1Cl)C(=O)c1snc(C(N)=O)c1N (stereo not drawn)	KCNQ1 inh 6
O=C(O)c1ccc(NC(=O)c2ccccc2NC(=O)c2cccc(F)c2)cc1	none
CCCn1c(SCC(=O)N2CCN(C(C)=O)CC2)nc2sc3c(c2c1=O)CCC3	KCNQ1 act 16, hERG rescue 24.7
Cc1c(N(C)S(=O)(=O)c2ccc(Cl)c(C(=O)N3CCC(C(N)=O)CC3)c2)c(=O)n(-c2ccccc2)n1C	none
O=C(Nc1cccn(Cc2c(Cl)cccc2Cl)c1=O)c1ccccc1Cl	KCNK9 inh -6.79
CC(C)(C)c1ccc(-c2cn(-c3ccc(Br)cc3)c3[n+]2CCCS3)cc1	KCNQ1 inh 7
COc1ccccc1C(=O)Nc1onc(C)c1C#N	hERG rescue 6.2
COc1cccc(NC(=O)CN2C(=O)c3cccnc3Oc3ccc(Cl)cc32)c1	none
CC1(C)CC2CC(C)(CN2C(=O)c2cc(-c3ccc(O)cc3)on2)C1 (stereo not drawn)	none
Cc1ccc(C)c(OCCC(=O)Nc2cc(S(=O)(=O)N3CCCCC3)ccc2C)c1	none (no result: KCNQ1 act, KCNK9 inh, hERG rescue, KCNQ1 inh)
Cn1cccc1C(=O)NC(=O)COC(=O)c1ccccc1O	hERG rescue 5.3
C=CCNC(=S)NNc1nc2c(c(=O)[nH]1)C1(CCCCC1)Cc1ccccc1-2	KCNQ1 inh 8
CCN(CCC(=O)Nc1ccc(Br)c(C)c1)Cc1ccccc1	KCNQ1 inh 8
Cc1ccc(CC2C(=O)N(c3nc(C)cc(C)n3)C(=O)C2C)cc1 (stereo not drawn)	none
Cc1ccc(S(=O)(=O)/C(C#N)=C/c2c(N3CCN(Cc4ccccc4)CC3)nc3ccccn3c2=O)cc1	KCNK3 block -10.7
CNc1ccccc1C(=O)OC(C)C(=O)Nc1ccc(Cl)cn1 (stereo not drawn)	KCNQ1 act 12
COc1ccc(S(=O)(=O)Nc2ccccc2C(=O)NCc2ccco2)cc1	none
CCCCCc1ccc(OCCCC[n+]2cccc(C)c2)c(CCCCC)c1	KCNK9 inh -7.46, KCNQ1 inh 10
CCOC(=O)c1ccc(N2CCN(c3cc(C)ccc3C)CC2)c(N)c1	KCNK9 inh -6.76
COc1ccc(/C=N/Nc2nc(Nc3ccccc3)nc(N3CCCCC3)n2)cc1OC	KCNQ1 inh 7
NC1=NC2(CCC(c3ccccc3)CC2)n2c(nc3ccccc32)N1 (stereo not drawn)	KCNK9 inh -7.88
O=C(O)C(C=C(Cl)Cl)N1CCOCC1 (stereo not drawn)	none (no result: KCNQ1 act, KCNK9 inh, hERG rescue, KCNQ1 inh)
Cc1ccc(S(=O)(=O)N2CCCOC2CNC(=O)C(=O)NCc2ccc3c(c2)OCO3)cc1 (stereo not drawn)	none
Cc1cccc(-c2n[nH]c(=S)n2/N=C/c2ccc(C)s2)c1	none
CN(CC(=O)Nc1ccccc1C(F)(F)F)C(=O)c1cccc(-n2cccc2)c1	none
CCOC(=O)N1CC(C)N(C(=S)Nc2ccccc2)CC1C (stereo not drawn)	none (no result: KCNQ1 act, KCNK9 inh, hERG rescue, KCNQ1 inh)
